# High-throughput results deposited in PubChem BioAssay by several laboratories.
# M1 agonist – M1 muscarinic receptor agonism. CHO-M1 cells, Fluo-4 calcium fluorescence, agonist mode; stronger effect = higher value. B-score at 10 µM. 64,000 tested, 3% active. AID 626;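 active means fluorescence rise, raw or as B-score row- and column-corrected plate score, outside the 99.7% band of its plate's samples, either direction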
# Her2 expr inh – Her2 kinase expression inhibition; P04626; SKBR-3 HER2 protein level, AlphaScreen, 18-24 h; stronger effect = lower value; HER2 level % of control, % at 10 µM; 65,000 tested, 0.69% active; AID 645;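 active means HER2 level under 5% of the carrier-only control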;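 further: 100% = DMSO carrier and 0% = 500 nM PU-H71 HSP90 inhibitor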
# M1 antag – blocks the rat M1 muscarinic receptor response to acetylcholine; AID 628; 64,000 tested, 3.4% active; P08482; B-score at 10 µM; CHO-M1 cells, Fluo-4 calcium, ACh EC80 antagonist mode; stronger effect = lower value;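 active means calcium fluorescence response, raw or row-and-column corrected B-score, differing from the plate sample mean either way at a set confidence level, mostly lower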
# Cdc25B inh – human M-phase inducer phosphatase 2 inhibition; P30305; recombinant Cdc25B, OMFP fluorescence Ex485/Em525; inhibition, %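 (compounds tested at 10 µM final in the well)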; 65,000 tested, 0.1% active; AID 368; in the data active means inhibition above about 50%
# HEK293 NFkB inh – lowers PMA/ionomycin-induced NF-kB signal in HEK293 cells | HEK-293 NF-kB luciferase reporter, luminescence | inhibition, % at 3 µM | 62,000 tested, 0.21% active | AID 465;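 active means inhibition above the mean of all tested compounds plus 3 SD, cut at about 40% in these data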;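 further: 0% = stimulated DMSO wells and 100% = 10 µM reference inhibitor 5653914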
#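 Reagent: PMA plus ionomycin mix as NF-kB-activating stimulus. Assay system: NF-kB luciferase reporter HEK-293 cells. Technique: luminescence from luciferase substrate reagent. Incubation: 1 h compound pre-incubation, 16 h PMA/ionomycin at 37 °C. Benchmarks: DMSO only as uninhibited control, 10 µM reference inhibitor as full inhibition. Repeats: tested once.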
# MKP-1 inh – blocks human MKP-1 phosphatase activity; 65,000 tested, 0.15% active; inhibition, %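 (compounds tested at a single concentration somewhere between 10 and 100 µM)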; P28562; AID 374; recombinant MKP-1, OMFP hydrolysis fluorescence;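 active means inhibition above about 50%, limit read from the data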;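 further: 0% = DMSO max control wells and 100% = wells with enzyme stopped by NaOH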
# Target sequence (P28562 whole entry, looked up): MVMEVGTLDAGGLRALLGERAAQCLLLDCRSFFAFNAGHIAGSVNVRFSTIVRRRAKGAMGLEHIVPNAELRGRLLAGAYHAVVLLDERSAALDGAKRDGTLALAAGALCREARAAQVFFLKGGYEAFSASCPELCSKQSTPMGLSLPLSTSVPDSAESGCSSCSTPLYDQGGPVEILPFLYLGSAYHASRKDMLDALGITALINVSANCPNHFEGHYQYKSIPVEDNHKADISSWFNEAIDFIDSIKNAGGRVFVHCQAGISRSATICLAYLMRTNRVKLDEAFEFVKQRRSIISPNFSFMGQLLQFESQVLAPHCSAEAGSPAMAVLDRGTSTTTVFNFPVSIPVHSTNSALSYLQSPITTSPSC
# M1 antag conf – M1 muscarinic receptor (rat) antagonism, confirmed; shares compounds with M1 antag; CHO-M1 cells, Fluo-4 calcium, ACh EC80 antagonism; stronger effect = lower value; calcium response (max-min fluorescence) at 10 µM; 1,700 tested, 43% active;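 active means calcium response below the same-plate mean of wells given acetylcholine alone at its 80%-effect dose, minus 3 SD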;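 further: raw fluorescence intensity difference in arbitrary instrument units and not normalized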
# mGluR4 antag – acts on human mGluR4 in M1 antagonist selectivity test | shares compounds with M1 antag | CHO-mGluR4 calcium flux, Fluo-4 fluorescence, glutamate EC80; stronger effect = lower value | fluorescence response (max-min) at 10 µM | 1,700 tested, 0.9% active | AID 678;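 active means fluorescence response below the plate's average for near-maximal glutamate wells, less 3 SD of those wells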;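 further: raw unnormalized fluorescence span taken in the window right after glutamate addition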
# Active calls of the source: *; x = no result given. Hits are enriched below; roughly 6.8% of the tested compounds scored in any of these assays.
SMILES,M1 agonist,Her2 expr inh,M1 antag,Cdc25B inh,HEK293 NFkB inh,MKP-1 inh,M1 antag conf,mGluR4 antag
CC(C)COCC1CC2(CC(C)C(=O)CC2=O)C(=O)O1 (configuration not stated),-1.1,86,0.18,10,8,-5,x,x
CCOC(=O)NC(Nc1sc2c(c1C(=O)OC)CCN(C)C2)(C(F)(F)F)C(F)(F)F,0.76,100,-1.4*,-19,x,-14,443,217
CN1CCN(CCCNC(=O)c2cc3c(=O)n(C)c4ccccc4c3s2)CC1,0.05,49,-2.8*,-2,27,2,434,196
COc1cccc(-c2nn(C)c3sc(C(=O)NCc4ccco4)cc23)c1,0.034,86,-1.1,-5,25,8,x,x
O=C1c2ccccc2C(=O)N1CC1=CCS(=O)(=O)C1,-0.4,141,-2*,14,12,-9,531,202
Cc1ccc(Cl)cc1N1CCN(C(=O)c2ccc(NS(=O)(=O)c3c(C)noc3C)cc2)CC1,0.67,84,-0.53,-3,20,44,x,x
O=C(CNS(=O)(=O)c1cccc2nsnc12)NCc1ccc(Cl)cc1,-1.6,185,0.53,-14,18,4,x,x
CCCCOC(=O)c1ccc(OC(=O)c2cccnc2)cc1,-0.09,96,-5.1*,-4,14,-20,620,266
Clc1cc(Br)ccc1OCCn1ccnc1,0.84,83,-3.3*,0,10,-4,442*,241
CCOC(=O)c1c(C)n(C)c2ccc(O)c(CN3CCC(C)CC3)c12,-1.3,75,-2*,3,20,-7,543,251
c1ccc(Cc2nn3c(Cn4nnc5ccccc54)nnc3s2)cc1,-0.037,88,0.58,-1,11,-10,x,x
CSc1nc2c(cnn2-c2ccc(C)c(C)c2)c(=O)[nH]1,-1.9,38,-0.96,-2,4,-1,x,x
O=C(CCCc1nc(-c2ccc(Cl)cc2)no1)Nc1cccnc1,1.4,102,-2.7*,-5,25,-10,528*,214
O=C(CC1(C(F)(F)F)OCCO1)Nc1ccc2c(c1)OCO2,-1.3,139,0.3,-11,20,-3,x,x
CCN=C1SC(CC(=O)Nc2sc(C)c(C)c2C(=O)OC)C(=O)N1CC (configuration not stated),-0.61,78,0.18,-14,14,12,x,x
Cc1ccccc1N1CCN(S(=O)(=O)c2ccc3oc(=O)ccc3c2)CC1,0.14,83,-3.3*,-5,10,-3,557,233
O=C(O)C(Cc1c[nH]c2ccccc12)NS(=O)(=O)c1cccc2nsnc12 (configuration not stated),-0.28,103,-0.1,16,x,-11,x,x
CCN(CC)CCCn1c(=S)[nH]c2ccc(Cl)cc2c1=O,0.023,106,-1.4*,-18,3,-2,596,239
Cc1ccc(-c2noc(COc3ccccc3C)n2)cc1,0.18,93,0.93,2,19,2,x,x
O=C(c1ccccc1F)N1CCN(c2cccc(C(F)(F)F)c2)CC1,0.028,74,-2.9*,0,29,19,566,258
COCCCNC(=O)c1cc2c(=O)n3cccc(C)c3nc2n(C(C)C)c1=N,0.53,129,-0.5,-3,11,-6,x,x
CCC(C)NS(=O)(=O)c1cccs1 (configuration not stated),0.89,100,-3.4*,5,14,-9,644,261
CNC(=O)C1C2C=CC3(O2)C1C(=O)N(C1CC1)C3C(=O)NCc1ccc(OC)cc1 (configuration not stated),-0.57,128,-2.1*,-5,3,3,679,243
COC(=O)Nc1nnc(Cc2ccccc2)s1,0.13,x,-17*,-5,14,1,593,259
C/C=C/Cn1c(SCc2ccccc2)nc2c1c(=O)[nH]c(=O)n2C,0.67,102,-2.7*,-1,24,20,589,245
SMILES,M1 agonist,Her2 expr inh,M1 antag,Cdc25B inh,HEK293 NFkB inh,MKP-1 inh,M1 antag conf,mGluR4 antag
CC(=O)N=c1sc(C(C)(C)C)c(C)n1C,0.61,125,-0.32,-18,2,1,x,x
Cc1nc(NC2=NCN(CC3CCCO3)CN2)nc2ccccc12 (configuration not stated),-0.2,103,-8.9*,-18,13,-9,108*,209
CC(C)CCNC(=O)Cn1c(=O)oc2cc(S(=O)(=O)N3CCc4ccccc43)ccc21,-0.89,81,-4.5*,-8,11,-2,478*,201
CC(C)(C)c1ccc(C(=O)C=[N+]=[N-])cc1,-0.96,134,0.55,-2,x,-23,x,x
Cc1csc(NC(=O)CSc2ncnc3c2cnn3-c2ccccc2Cl)n1,3.9,48,-2.7*,-8,-5,8,501,184
O=C1CC(NCc2ccncc2)C(=O)N1c1ccc(Cl)cc1 (configuration not stated),0.052,85,0.4,18,x,-11,x,x
O=C(c1ccccc1)N1CC(COc2ccccc2)OC(c2cccnc2)O1 (configuration not stated),-1.2,82,-4.3*,-29,-2,6,677,246
Cc1ccc2[nH]c(=O)c(-c3nc4cc(C)ccn4c3NCc3ccco3)cc2c1,0.097,91,-3.3*,2,9,1,412,217
CCN(CC)CC(=O)n1c2c(c3ccccc31)CCCC2,0.8,96,0.00065,-9,-2,1,x,x
Cn1c(=O)c2c3c(sc2n2c(SCC(=O)c4ccc(Cl)cc4)nnc12)COC(C)(C)C3,0.028,88,-0.24,3,x,-4,x,x
CC1CCN(CC(=O)N2c3ccccc3CCc3ccccc32)CC1,x,46,x,-9,18,7,x,x
Cc1cc(C)nc(-n2nc(C)cc2Nc2ccccc2)n1,-0.17,68,-0.28,-13,8,12,x,x
O=C(CCCc1nc(-c2ccccc2)no1)N1CCOCC1,-2.2,119,-0.25,-1,19,19,x,x
Cc1onc(-c2c(F)cccc2Cl)c1C(=O)Nc1nnc(C2CC2)s1,1.1,96,-4.1*,-8,12,20,481*,223
COC(=O)c1ccc(NC(=O)CSc2nnc(CNc3ccc(F)cc3)n2C)cc1,1.6,50,-1,-5,2,26,x,x
CCOCCc1nnc(NC(=O)c2cccs2)s1,-0.13,69,-0.37,9,5,2,x,x
